Where only a bound is given, the exact number is not on record here.

This passage reports IC50 results from ChEMBL document CHEMBL4177662, “Phosphamide-containing diphenylpyrimidine analogues (PA-DPPYs) as potent focal adhesion kinase (FAK) inhibitors with enhanced activity against pancreatic cancer cell lines” (Bioorg Med Chem, 2017).

For experiment [1], the target named is Focal adhesion kinase 1 (Homo sapiens, UniProt Q05397). In words: Inhibition of recombinant human N-terminal His-tagged FAK cytoplasmic domain (393 to 698 residues) expressed in baculovirus infected sf9 cells assessed as reduction in autophosphorylation after 60 mins by ADP-Glo kinase assay. The gist of the method: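 ADP-Glo luminescence assay. The kinase reaction ran in 1× kinase buffer with compound at 1 to 200 nM, for 60 min at room temperature. ADP-Glo reagent was then added to stop the reaction and deplete leftover ATP (40 min, room temperature). Detection reagent converted ADP to ATP for luciferase read-out (30 min). IC50 from curve fitting, mean ± SE of three independent experiments.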

Experiment [2] deals with ASPC1. In words: Antiproliferative activity against human Aspc-1 cells after 72 hrs by MTT assay. The experiment is classed as functional, cell-based. As to conditions: ASPC1, 72 h. The gist of the method: (§1)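 Cells grown in DMEM with 10% FBS and 1% penicillin-streptomycin at 37 °C, 5% CO2. Seeded at 4,000 to 5,000 cells/well, cultured one day, then exposed to compounds for 72 h at 1.25 to 40 μmol/L, five replicates per concentration. MTT absorbance read at 570 nm. IC50 from five-point dose-response curves; mean of at least three separate experiments.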

The test system of experiment [3] is BXPC-3. Description: Antiproliferative activity against human BxPC3 cells after 72 hrs by MTT assay. The experiment is classed as functional, cell-based. As to conditions: BXPC-3, 72 h. The essentials: as §1
On the technique in general: Formazan colour is commonly taken as a measure of viable cells.

The subject of experiment [4] is PANC-1. In words: Antiproliferative activity against human PANC1 cells after 72 hrs by MTT assay. The experiment is classed as functional, cell-based. The note with it: PANC-1, 72 h. The gist of the method: as §1
Experiment [5] in a line: Antiproliferative activity against human HPDE6c7 cells after 72 hrs by MTT assay. The experiment is classed as cell-based. The note with it: HPDE6c7, 72 h. The essentials:
as §1

Focal adhesion kinase 1, sequence (Q05397 whole entry, the tested form may be a part): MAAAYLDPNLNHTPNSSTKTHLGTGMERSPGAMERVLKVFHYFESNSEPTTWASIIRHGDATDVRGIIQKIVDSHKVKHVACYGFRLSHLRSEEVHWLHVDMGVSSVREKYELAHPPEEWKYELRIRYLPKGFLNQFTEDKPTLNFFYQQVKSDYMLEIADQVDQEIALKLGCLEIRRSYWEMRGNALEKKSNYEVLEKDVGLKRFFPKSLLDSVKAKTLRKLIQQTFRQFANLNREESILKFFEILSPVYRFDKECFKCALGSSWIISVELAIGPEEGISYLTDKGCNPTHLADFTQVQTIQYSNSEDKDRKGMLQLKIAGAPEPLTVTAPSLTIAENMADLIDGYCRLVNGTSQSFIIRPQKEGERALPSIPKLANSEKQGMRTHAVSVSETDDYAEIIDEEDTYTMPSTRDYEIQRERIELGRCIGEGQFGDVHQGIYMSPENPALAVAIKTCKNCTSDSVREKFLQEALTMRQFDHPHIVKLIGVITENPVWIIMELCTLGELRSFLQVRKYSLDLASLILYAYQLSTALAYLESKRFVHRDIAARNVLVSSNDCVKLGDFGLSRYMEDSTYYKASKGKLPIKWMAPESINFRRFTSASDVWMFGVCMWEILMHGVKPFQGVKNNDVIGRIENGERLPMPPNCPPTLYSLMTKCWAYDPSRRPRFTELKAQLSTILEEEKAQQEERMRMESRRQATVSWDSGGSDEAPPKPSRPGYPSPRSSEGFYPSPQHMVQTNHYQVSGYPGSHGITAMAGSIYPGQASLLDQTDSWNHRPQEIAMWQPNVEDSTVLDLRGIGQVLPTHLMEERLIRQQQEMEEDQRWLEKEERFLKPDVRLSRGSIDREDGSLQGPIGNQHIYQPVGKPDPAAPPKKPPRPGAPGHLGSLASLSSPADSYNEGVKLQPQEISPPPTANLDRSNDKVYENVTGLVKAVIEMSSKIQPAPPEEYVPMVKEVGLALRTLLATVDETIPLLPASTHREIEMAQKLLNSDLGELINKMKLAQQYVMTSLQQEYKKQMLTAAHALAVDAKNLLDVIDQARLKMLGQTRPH

For orientation: IC50 means the point on the concentration scale where inhibition reaches its midpoint. Take `CCOP(=O)(Cc1ccc(Nc2ncc([N+](=O)[O-])c(Nc3ccccc3C(=O)NC)n2)cc1)N1CCOCC1` (configuration not stated): the IC50 was 5.69 nM in experiment [1]; 6.42 µM in experiment [2]; 1020 nM in experiment [3]; more than 40 µM in experiment [4]; 8.11 µM in experiment [5].
Regarding `CNC(=O)c1ccccc1Nc1nc(Nc2ccc(N3CCOCC3)cc2OC)ncc1Cl`, the figures for the IC50 in experiment [4] and in experiment [5] were more than 20 µM and 11.4 µM, respectively.
As for `CCOP(=O)(CCCOc1ccc(Nc2ncc(Cl)c(Nc3ccccc3C(=O)NC)n2)cc1)OCC`, the 50% inhibitory concentration (IC50) in experiment [1] was 10.7 nM; in experiment [2], 4.93 µM; in experiment [3], 1040 nM; in experiment [4], 10.9 µM; in experiment [5] it was 4.43 µM.
Regarding `CCOP(=O)(Cc1ccc(Nc2ncc(Cl)c(Nc3ccccc3C(=O)NC)n2)cc1)OCC`, the IC50 is 4.25 nM in experiment [1]; 3.31 µM in experiment [2]; 20 nM in experiment [3]; 14.8 µM in experiment [4]; 5.44 µM in experiment [5].
As to `CCOP(=O)(Cc1ccc(Nc2ncc([N+](=O)[O-])c(Nc3ccccc3C(=O)NC)n2)cc1)OCC`, the IC50 in experiment [1] is 5.01 nM; in experiment [2], 15.2 µM; in experiment [3] it was 820 nM; in experiment [4], 19.2 µM; in experiment [5], 4.6 µM.
For the molecule `CCOP(=O)(CCCOc1ccc(Nc2ncc([N+](=O)[O-])c(Nc3ccccc3C(=O)NC)n2)cc1)OCC`, the IC50 in experiment [1] amounted to 6.18 nM; in experiment [2], 18.3 µM; in experiment [3], 2040 nM; in experiment [4], 25.4 µM; in experiment [5], 1.96 µM.
